≈ marks a conversion by molar mass, not a printed value.
Assays:
Type in all cases: functional, Salmonella enterica subsp. enterica serovar Typhimurium
Salmonella typhimurium [1] = assay: Antimicrobial activity against Salmonella enterica serovar Typhimurium CHS38 acrAB::Kan with GyrA D87G mutation
In short: (§1)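 MICs measured by broth microdilution on the Sensititre automated system and interpreted by CLSI broth microdilution standards. Ciprofloxacin was also tested by agar dilution, widening the range to 0.0075–128 μg/ml. Quality control strains were E. coli ATCC 25922 and 35218, E. faecalis ATCC 29212, S. aureus ATCC 29213 and P. aeruginosa ATCC 27853.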

Salmonella typhimurium [2] = assay: Antimicrobial activity against Salmonella enterica serovar Typhimurium S21-3 tolC::Kan with GyrA S83F, ParC S80I mutation; in short: as §1
Salmonella typhimurium [3] = assay: Antimicrobial activity against Salmonella enterica serovar Typhimurium S21-3 with GyrA S83F, ParC S80I mutation; in short: as §1
Salmonella typhimurium [4] = assay: Antimicrobial activity against Salmonella enterica serovar Typhimurium CS3 with GyrA S83F, D87N, ParC S80I mutation; in short: as §1
Salmonella typhimurium [5] = assay: Antimicrobial activity against Salmonella enterica serovar Typhimurium CHS18 gyrA+ with GyrA S38F mutation; in short: as §1
Salmonella typhimurium [6] = assay: Antimicrobial activity against Salmonella enterica serovar Typhimurium CHS14 gyrA+ with GyrA D87G mutation; in short: as §1
Salmonella typhimurium [7] = assay: Antimicrobial activity against Salmonella enterica serovar Typhimurium CHS18 acrAB::Kan with GyrA S38F mutation; in short: as §1
Salmonella typhimurium [8] = assay: Antimicrobial activity against Salmonella enterica serovar Typhimurium S21-2 tolC::Kan with GyrA S83F, ParC S80I mutation; in short: as §1
Salmonella typhimurium [9] = assay: Antimicrobial activity against Salmonella enterica serovar Typhimurium S21 tolC::Kan
In short: (§2)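 MICs by automated broth microdilution panels, interpreted to CLSI broth microdilution standards. Ciprofloxacin additionally tested by agar dilution across 0.0075 to 128 μg/ml. Quality control strains: E. coli ATCC 25922 and 35218, Enterococcus faecalis ATCC 29212, S. aureus ATCC 29213, P. aeruginosa ATCC 27853. Test strains are kanamycin-marked deletion mutants of ground-beef isolate S21.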

Salmonella typhimurium [10] = assay: Antimicrobial activity against Salmonella enterica serovar Typhimurium CS9 with GyrA S83F, D87N, ParC S80I mutation; in short: as §1
Salmonella typhimurium [11] = assay: Antimicrobial activity against Salmonella enterica serovar Typhimurium S21-3 acrAB::Kan with GyrA S83F, ParC S80I mutation; in short: as §1
Salmonella typhimurium [12] = assay: Antimicrobial activity against Salmonella enterica serovar Typhimurium CS1 tolC::Kan with GyrA S83F, D87N, ParC S80I mutation; in short: as §1
Salmonella typhimurium [13] = assay: Antimicrobial activity against Salmonella enterica serovar Typhimurium S21-4 with GyrA S83F, ParC S80I mutation; in short: as §1
Salmonella typhimurium [14] = assay: Antimicrobial activity against Salmonella enterica serovar Typhimurium GyrA S21-1 acrAB::Kan with GyrA S83F mutation; in short: as §1
Salmonella typhimurium [15] = assay: Antimicrobial activity against Salmonella enterica serovar Typhimurium S21-3 gyrA+ with ParC S80I mutation; in short: as §1
Salmonella typhimurium [16] = assay: Antimicrobial activity against Salmonella enterica serovar Typhimurium S21-4 acrAB::Kan with GyrA S83F, ParC S80I mutation; in short: as §1
Salmonella typhimurium [17] = assay: Antimicrobial activity against Salmonella enterica serovar Typhimurium CS9 acrAB::Kan with GyrA S83F, D87N, ParC S80I mutation; in short: as §1
Salmonella typhimurium [18] = assay: Antimicrobial activity against Salmonella enterica serovar Typhimurium CS1 with GyrA S83F, D87N, ParC S80I mutation; in short: as §1
Salmonella typhimurium [19] = assay: Antimicrobial activity against Salmonella enterica serovar Typhimurium S21-2 acrAB::Kan with GyrA S83F, ParC S80I mutation; in short: as §1
Salmonella typhimurium [20] = assay: Antimicrobial activity against Salmonella enterica serovar Typhimurium CHS38 with GyrA D87G mutation; in short: as §1
Salmonella typhimurium [21] = assay: Antimicrobial activity against Salmonella enterica serovar Typhimurium S21-1 GyrA S83F mutant; in short: as §1
Salmonella typhimurium [22] = assay: Antimicrobial activity against Salmonella enterica serovar Typhimurium S21-2 with GyrA S83F, ParC S80I mutation; in short: as §1
Salmonella typhimurium [23] = assay: Antimicrobial activity against Salmonella enterica serovar Typhimurium S21 acrAB::Kan; in short: as §2
Salmonella typhimurium [24] = assay: Antimicrobial activity against Salmonella enterica serovar Typhimurium CS3 acrAB::Kan with GyrA S83F, D87N, ParC S80I mutation; in short: as §1
Salmonella typhimurium [25] = assay: Antimicrobial activity against Salmonella enterica serovar Typhimurium S21 gyrA+; in short: as §1
Salmonella typhimurium [26] = assay: Antimicrobial activity against Salmonella enterica serovar Typhimurium CS1 gyrA+ with GyrA S83F, D87N, ParC S80I mutation; in short: as §1
Salmonella typhimurium [27] = assay: Antimicrobial activity against Salmonella enterica serovar Typhimurium CHS38 tolC::Kan with GyrA D87G mutation; in short: as §1
Salmonella typhimurium [28] = assay: Antimicrobial activity against Salmonella enterica serovar Typhimurium CS3 tolC::Kan with GyrA S83F, D87N, parC S80I mutation; in short: as §1
Salmonella typhimurium [29] = assay: Antimicrobial activity against Salmonella enterica serovar Typhimurium CS3 gyrA+ with GyrA S83F, D87N, ParC S80I mutation; in short: as §1
Salmonella typhimurium [30] = assay: Antimicrobial activity against Salmonella enterica serovar Typhimurium CHS14 acrAB::Kan with GyrA D87G mutation; in short: as §1
Salmonella typhimurium [31] = assay: Antimicrobial activity against Salmonella enterica serovar Typhimurium CHS18 with GyrA S38F mutation; in short: as §1
Salmonella typhimurium [32] = assay: Antimicrobial activity against Salmonella enterica serovar Typhimurium CHS18 tolC::Kan with GyrA S38F mutation; in short: as §1
Salmonella typhimurium [33] = assay: Antimicrobial activity against Salmonella enterica serovar Typhimurium CHS38 gyrA+ with GyrA D87G mutation; in short: as §1
Salmonella typhimurium [34] = assay: Antimicrobial activity against Salmonella enterica serovar Typhimurium S21-1 tolC::Kan with GyrA S83F mutation; in short: as §1
Salmonella typhimurium [35] = assay: Antimicrobial activity against Salmonella enterica serovar Typhimurium CS9 tolC::Kan with GyrA S83F, D87N, ParC S80I mutation; in short: as §1
Salmonella typhimurium [36] = assay: Antimicrobial activity against Salmonella enterica serovar Typhimurium CS1 acrAB::Kan with GyrA S83F, D87N, ParC S80I mutation; in short: as §1
Salmonella typhimurium [37] = assay: Antimicrobial activity against Salmonella enterica serovar Typhimurium CHS14 tolC::Kan with GyrA D87G mutant; in short: as §1
Salmonella typhimurium [38] = assay: Antimicrobial activity against Salmonella enterica serovar Typhimurium CS9 gyrA+ with GyrA S83F, D87N, ParC S80I mutation; in short: as §1
Salmonella typhimurium [39] = assay: Antimicrobial activity against Salmonella enterica serovar Typhimurium CHS14 with GyrA D87G mutation; in short: as §1
Salmonella typhimurium [40] = assay: Antimicrobial activity against Salmonella enterica serovar Typhimurium S21-4 tolC::Kan with GyrA S83F, ParC S80I mutation; in short: as §1
Salmonella typhimurium [41] = assay: Antimicrobial activity against Salmonella enterica serovar Typhimurium S21-2 gyrA+ with ParC S80I mutation; in short: as §1
Salmonella typhimurium [42] = assay: Antimicrobial activity against Salmonella enterica serovar Typhimurium S21; in short: as §1
Salmonella typhimurium [43] = assay: Antimicrobial activity against Salmonella enterica serovar Typhimurium S21-1 gyrA+; in short: as §1
Salmonella typhimurium [44] = assay: Antimicrobial activity against Salmonella enterica serovar Typhimurium S21-4 gyrA+ with ParC S80I mutation; in short: as §1

In the case of `C[C@@H]1CN(c2c(F)c(F)c3c(=O)c(C(=O)O)cn(C4CC4)c3c2F)C[C@H](C)N1` [ORBIFLOXACIN], the MIC (Salmonella typhimurium [1]) is reported as 0.06 µg/mL (≈ 0.152 µM), the MIC (Salmonella typhimurium [2]) is reported as 0.5 µg/mL (≈ 1.26 µM) and the MIC (Salmonella typhimurium [3]) is reported as 16 µg/mL (≈ 40.5 µM). The MIC (Salmonella typhimurium [4]) was over 16 µg/mL, the MIC (Salmonella typhimurium [5]) was 0.12 µg/mL (≈ 0.304 µM) and the MIC (Salmonella typhimurium [6]) was 0.12 µg/mL (≈ 0.304 µM). It also gave an MIC (Salmonella typhimurium [7]) of 0.5 µg/mL (≈ 1.26 µM), an MIC (Salmonella typhimurium [8]) of 0.25 µg/mL (≈ 0.632 µM) and an MIC (Salmonella typhimurium [9]) of under 0.015 µg/mL. The MIC (Salmonella typhimurium [10]) was over 16 µg/mL, the MIC (Salmonella typhimurium [11]) was 0.5 µg/mL (≈ 1.26 µM) and the MIC (Salmonella typhimurium [12]) was 4 µg/mL (≈ 10.1 µM). For the same compound, the MIC (Salmonella typhimurium [13]) was 16 µg/mL (≈ 40.5 µM), the MIC (Salmonella typhimurium [14]) was 0.12 µg/mL (≈ 0.304 µM) and the MIC (Salmonella typhimurium [15]) was 2 µg/mL (≈ 5.06 µM). It also gave an MIC (Salmonella typhimurium [16]) of 0.12 µg/mL (≈ 0.304 µM), an MIC (Salmonella typhimurium [17]) of 4 µg/mL (≈ 10.1 µM) and an MIC (Salmonella typhimurium [18]) of over 16 µg/mL. It also gave an MIC (Salmonella typhimurium [19]) of 0.25 µg/mL (≈ 0.632 µM), an MIC (Salmonella typhimurium [20]) of 0.5 µg/mL (≈ 1.26 µM) and an MIC (Salmonella typhimurium [21]) of 2 µg/mL (≈ 5.06 µM). The MIC (Salmonella typhimurium [22]) was 16 µg/mL (≈ 40.5 µM), the MIC (Salmonella typhimurium [23]) was under 0.015 µg/mL and the MIC (Salmonella typhimurium [24]) was 4 µg/mL (≈ 10.1 µM). For the same compound, the MIC (Salmonella typhimurium [25]) was 0.12 µg/mL (≈ 0.304 µM), the MIC (Salmonella typhimurium [26]) was 0.25 µg/mL (≈ 0.632 µM) and the MIC (Salmonella typhimurium [27]) was under 0.015 µg/mL. It also gave an MIC (Salmonella typhimurium [28]) of 4 µg/mL (≈ 10.1 µM), an MIC (Salmonella typhimurium [29]) of 0.25 µg/mL (≈ 0.632 µM) and an MIC (Salmonella typhimurium [30]) of 0.03 µg/mL (≈ 0.0759 µM). It also gave an MIC (Salmonella typhimurium [31]) of 1 µg/mL (≈ 2.53 µM), an MIC (Salmonella typhimurium [32]) of 0.06 µg/mL (≈ 0.152 µM) and an MIC (Salmonella typhimurium [33]) of under 0.15 µg/mL. The MIC (Salmonella typhimurium [34]) was 0.12 µg/mL (≈ 0.304 µM), the MIC (Salmonella typhimurium [35]) was 4 µg/mL (≈ 10.1 µM) and the MIC (Salmonella typhimurium [36]) was 4 µg/mL (≈ 10.1 µM). It also gave an MIC (Salmonella typhimurium [37]) of 0.03 µg/mL (≈ 0.0759 µM), an MIC (Salmonella typhimurium [38]) of 0.25 µg/mL (≈ 0.632 µM) and an MIC (Salmonella typhimurium [39]) of 1 µg/mL (≈ 2.53 µM). The MIC (Salmonella typhimurium [40]) was 0.12 µg/mL (≈ 0.304 µM), the MIC (Salmonella typhimurium [41]) was 2 µg/mL (≈ 5.06 µM) and the MIC (Salmonella typhimurium [42]) was 0.12 µg/mL (≈ 0.304 µM). For the same compound, the MIC (Salmonella typhimurium [43]) was 0.12 µg/mL (≈ 0.304 µM) and the MIC (Salmonella typhimurium [44]) was 8 µg/mL (≈ 20.2 µM).
